Reference: ChEMBL document CHEMBL1122912, “Synthesis and antitumor activity of structural analogues of the anticancer benzophenanthridine alkaloid fagaronine chloride” (1985)

Legend:
[1] = Compound was evaluated for its cytotoxic activity in vitro KB cell culture system derived from human epidermoid carcinoma; format: functional; details: read-out: ED50 (the source's name)
Mus musculus [2] = assay: Compound was evaluated for the anticancer activity against P388 lymphocytic leukemia in vivo in mouse at a dosage of 200 mg/kg and percent treated/control was reported; format: functional
Mus musculus [3] = assay: Compound was evaluated for the anticancer activity against P388 lymphocytic leukemia in vivo in mouse at a dosage of 100 mg/kg and percent treated/control was reported; format: functional
Mus musculus [4] = assay: Compound was evaluated for the anticancer activity against P388 lymphocytic leukemia in vivo in mouse at a dosage of 100 mg/kg and the weight difference was measured.; format: functional
Mus musculus [5] = assay: Compound was evaluated for the anticancer activity against P388 lymphocytic leukemia in vivo in mouse at a dosage of 200 mg/kg and the weight difference was measured.; format: functional
Mus musculus [6] = assay: Compound was evaluated for the anticancer activity against P388 lymphocytic leukemia in vivo in mouse at a dosage of 400 mg/kg and the weight difference was measured.; format: functional
Mus musculus [7] = assay: Compound was evaluated for the anticancer activity against P388 lymphocytic leukemia in vivo in mouse at a dosage of 400 mg/kg and percent treated/control was reported; format: functional
Mus musculus [8] = assay: Compound was evaluated for the anticancer activity against P388 lymphocytic leukemia in vivo in mouse at a dosage of 100 mg/kg. The survivals were reported.; format: functional
Mus musculus [9] = assay: Compound was evaluated for the anticancer activity against P388 lymphocytic leukemia in vivo in mouse at a dosage of 200 mg/kg. The survivals were reported.; format: functional
Mus musculus [10] = assay: Compound was evaluated for the anticancer activity against P388 lymphocytic leukemia in vivo in mouse at a dosage of 400 mg/kg. The survivals were reported.; format: functional
Mus musculus [11] = assay: Compound was evaluated for the anticancer activity against P388 lymphocytic leukemia in vivo in mouse at a dosage of 25 mg/kg and percent treated/control was reported; format: functional
Mus musculus [12] = assay: Compound was evaluated for the anticancer activity against P388 lymphocytic leukemia in vivo in mouse at a dosage of 50 mg/kg and percent treated/control was reported; format: functional
Mus musculus [13] = assay: Compound was evaluated for the anticancer activity against P388 lymphocytic leukemia in vivo in mouse at a dosage of 25 mg/kg and the weight difference was measured.; format: functional
Mus musculus [14] = assay: Compound was evaluated for the anticancer activity against P388 lymphocytic leukemia in vivo in mouse at a dosage of 50 mg/kg and the weight difference was measured.; format: functional
Mus musculus [15] = assay: Compound was evaluated for the anticancer activity against P388 lymphocytic leukemia in vivo in mouse at a dosage of 100 mg/kg; format: functional
Mus musculus [16] = assay: Compound was evaluated for the anticancer activity against P388 lymphocytic leukemia in vivo in mouse at a dosage of 200 mg/kg, survivals were reported.; format: functional
Mus musculus [17] = assay: Compound was evaluated for the anticancer activity against P388 lymphocytic leukemia in vivo in mouse at a dosage of 25 mg/kg. The survivals were reported.; format: functional
Mus musculus [18] = assay: Compound was evaluated for the anticancer activity against P388 lymphocytic leukemia in vivo in mouse at a dosage of 50 mg/kg. The survivals were reported.; format: functional
Mus musculus [19] = assay: Compound was evaluated for the anticancer activity against P388 lymphocytic leukemia in vivo in mouse at a dosage of 12.5 mg/kg and percent treated/control was reported; format: functional
Mus musculus [20] = assay: Compound was evaluated for the anticancer activity against P388 lymphocytic leukemia in vivo in mouse at a dosage of 12.5 mg/kg and the weight difference was measured.; format: functional
Mus musculus [21] = assay: Compound was evaluated for the anticancer activity against P388 lymphocytic leukemia in vivo in mouse at a dosage of 12.5 mg/kg. The survivals were reported.; format: functional
Mus musculus [22] = assay: Compound was evaluated for the anticancer activity against P388 lymphocytic leukemia in vivo in mouse at a dosage of 50 mg/kg, survivals were reported.; format: functional
Mus musculus [23] = assay: Compound was evaluated for the anticancer activity against M5076 sarcoma in vivo in mouse at a dosage of 100 mg/kg and percent treated/control was reported; format: functional
Mus musculus [24] = assay: Compound was evaluated for the anticancer activity against M5076 sarcoma in vivo in mouse at a dosage of 12.5 mg/kg and percent treated/control was reported; format: functional
Mus musculus [25] = assay: Compound was evaluated for the anticancer activity against M5076 sarcoma in vivo in mouse at a dosage of 25 mg/kg and percent treated/control was reported; format: functional
Mus musculus [26] = assay: Compound was evaluated for the anticancer activity against M5076 sarcoma in vivo in mouse at a dosage of 50 mg/kg and percent treated/control was reported; format: functional
Mus musculus [27] = assay: Compound was evaluated for the anticancer activity against M5076 sarcoma in vivo in mouse at a dosage of 6.25 mg/kg and percent treated/control was reported; format: functional
Mus musculus [28] = assay: Compound was evaluated for the anticancer activity against M5076 sarcoma in vivo in mouse at a dosage of 100 mg/kg and the weight difference was measured.; format: functional
Mus musculus [29] = assay: Compound was evaluated for the anticancer activity against M5076 sarcoma in vivo in mouse at a dosage of 12.5 mg/kg; format: functional
Mus musculus [30] = assay: Compound was evaluated for the anticancer activity against M5076 sarcoma in vivo in mouse at a dosage of 200 mg/kg and the weight difference was measured.; format: functional
Mus musculus [31] = assay: Compound was evaluated for the anticancer activity against M5076 sarcoma in vivo in mouse at a dosage of 25 mg/kg and the weight difference was measured.; format: functional
Mus musculus [32] = assay: Compound was evaluated for the anticancer activity against M5076 sarcoma in vivo in mouse at a dosage of 6.25 mg/kg and the weight difference was measured.; format: functional
Mus musculus [33] = assay: Compound was evaluated for the anticancer activity against M5076 sarcoma in mouse at a dosage of 400 mg/kg, survivals were reported; format: functional
Mus musculus [34] = assay: Compound was evaluated for the anticancer activity against M5076 sarcoma in vivo in mouse at a dosage of 100 mg/kg, survivals were reported; format: functional
Mus musculus [35] = assay: Compound was evaluated for the anticancer activity against M5076 sarcoma in vivo in mouse at a dosage of 12.5 mg/kg, survivals were reported.; format: functional
Mus musculus [36] = assay: Compound was evaluated for the anticancer activity against M5076 sarcoma in vivo in mouse at a dosage of 200 mg/kg, survivals were reported; format: functional
Mus musculus [37] = assay: Compound was evaluated for the anticancer activity against M5076 sarcoma in vivo in mouse at a dosage of 25 mg/kg, survivals were reported.; format: functional
Mus musculus [38] = assay: Compound was evaluated for the anticancer activity against M5076 sarcoma in vivo in mouse at a dosage of 50 mg/kg, survivals were reported.; format: functional
Mus musculus [39] = assay: Compound was evaluated for the anticancer activity against M5076 sarcoma in vivo in mouse at a dosage of 6.25 mg/kg, survivals were reported.; format: functional
Mus musculus [40] = assay: Compound was evaluated for the anticancer activity against M5076 sarcoma in vivo in mouse at a dosage of 50 mg/kg and the weight difference was measured.; format: functional
L1210 = assay: Activity against L1210 was reported.; format: functional, Mus musculus
[41] = Compound was evaluated for its cytotoxic activity in vitro KB cell culture system; format: functional; details: Homo sapiens, read-out: ED50 (the source's name)
Outline: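 Cytotoxicity was measured in cultured KB human cancer cells and reported as ED50 values.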

With COc1cc2c[n+](C)c3c(c2cc1OC)Cc1c-3ccc(O)c1OC.[Cl-] the EC50 [1] was 0.4 µg/mL, the T/C (Mus musculus [2]) was 134% and the T/C (Mus musculus [3]) was 116%. For the same compound, the Weight change (Mus musculus [4]) was 0.2, the Weight change (Mus musculus [5]) was -0.2 and the Weight change (Mus musculus [6]) was -1.5. The T/C (Mus musculus [7]) was 137%, the Survival (Mus musculus [8]) was 6 and the Survival (Mus musculus [9]) was 6. The Survival (Mus musculus [10]) was 6.

For COc1cc2c[n+](C)c3c(c2cc1OC)Cc1c-3ccc(OS(C)(=O)=O)c1OC.[Cl-], the EC50 [1] was 0.1 µg/mL.

For COc1cc2c[n+](C)c3c(c2cc1OC)Cc1cc(OS(C)(=O)=O)c(OC)cc1-3.[Cl-], the EC50 [1] was 0.01 µg/mL, the T/C (Mus musculus [2]) was 145% and the T/C (Mus musculus [3]) was 137%. It also gave a Weight difference (Mus musculus [4]) of -2.1, a Weight difference (Mus musculus [5]) of -3.6 and a T/C (Mus musculus [11]) of 128%. It also gave a T/C (Mus musculus [12]) of 136%, a Weight difference (Mus musculus [13]) of -1.3 and a Weight difference (Mus musculus [14]) of -0.6. It also gave a Survival (Mus musculus [15]) of 6, a Survival (Mus musculus [16]) of 5 and a Survival (Mus musculus [17]) of 6. The Survival (Mus musculus [18]) was 6.

COc1cc2c(cc1O)Cc1c-2[n+](C)cc2cc(OC)c(OC)cc12.[Cl-] gave an EC50 [1] of 0.03 µg/mL, a T/C (Mus musculus [19]) of 130% and a T/C (Mus musculus [11]) of 138%. The T/C (Mus musculus [12]) was 149%, the Weight difference (Mus musculus [13]) was -0.1 and the Weight difference (Mus musculus [14]) was -0.4. The Weight difference (Mus musculus [20]) was 0.1, the Survival (Mus musculus [21]) was 5 and the Survival (Mus musculus [17]) was 6. For the same compound, the Survival (Mus musculus [22]) was 6.

For COc1cc2c[n+](C)c3c(c2cc1OC)Cc1cc2c(cc1-3)OCO2.[Cl-], the T/C (Mus musculus [23]) was 137%, the T/C (Mus musculus [24]) was 109% and the T/C (Mus musculus [25]) was 113%. It also gave a T/C (Mus musculus [26]) of 107%, a T/C (Mus musculus [27]) of 115% and a Weight difference (Mus musculus [28]) of -4.4. The Weight difference (Mus musculus [29]) was -0.2, the Weight difference (Mus musculus [30]) was -7.2 and the Weight difference (Mus musculus [31]) was -0.3. It also gave a Weight difference (Mus musculus [32]) of -0.8, a Survival (Mus musculus [33]) of 0 and a Survival (Mus musculus [34]) of 9. For the same compound, the Survival (Mus musculus [35]) was 10, the Survival (Mus musculus [36]) was 6 and the Survival (Mus musculus [37]) was 10. The Survival (Mus musculus [38]) was 9, the Survival (Mus musculus [39]) was 10 and the Weight difference (Mus musculus [40]) was -2.

COc1cc2c[n+](C)c3c4cc5c(cc4ccc3c2cc1OC)OCO5.[Cl-] [NITIDINE CHLORIDE] showed a T/C (L1210) of 136.

For COc1cc2cc(-c3ccc4c(c3)OCO4)[n+](C)cc2cc1OC.[Cl-], the EC50 [41] was 0.005 µg/mL.

COc1cc2cc(-c3ccc(OC(C)C)c(OC)c3)[n+](C)cc2cc1OC.[Cl-] showed an EC50 [1] of over 100 µg/mL.
